Assay results taken from ChEMBL document CHEMBL1144532, “Antiprotozoal and antimicrobial activities of O-alkylated and formylated acylphloroglucinols” (Bioorg Med Chem, 2007).
Converted amounts (≈) assume the structure as drawn. The source made the active and inactive calls. No cut-off for these calls is given here.

Tests used:
[1] = test system: Staphylococcus aureus; test: Antibacterial activity against methicillin-resistant Staphylococcus aureus; format: functional, organism-based
How it was run: (§1)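 Samples in DMSO, serially diluted in 0.9% saline, tested in duplicate. Inoculum set against the 0.5 McFarland standard by absorbance at 630 nm, then diluted in broth. Growth, solvent and media controls included. Absorbance read at 630 nm before and after incubation. IC50 taken from percent growth versus concentration. Inactivity was scored at 20 µg/mL.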

[2] = test system: Aspergillus fumigatus; test: Antifungal activity against Aspergillus fumigatus; format: functional, organism-based
How it was run: (§2)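 Samples in DMSO serially diluted in 0.9% saline, tested in duplicate; inocula set against 0.5 McFarland standard (absorbance 630 nm) and diluted in broth to recommended levels. Growth, solvent and media controls included. Read at 630 nm, or fluorescence 544ex/590em for M. intracellulare (modified Alamar Blue), before and after incubation; IC50 from percent growth versus concentration.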

[3] = test system: LLC-PK1; test: Cytotoxicity against LLC-PK1 cells up to 4.76 ug/mL by neutral red assay; format: cell-based, Sus scrofa; conditions: pig
[4] = test system: Leishmania donovani; test: Antileishmanial activity against Leishmania donovani promastigotes after 48 hrs by Alamar blue assay; format: functional, organism-based
How it was run: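 L. donovani promastigotes grown in RPMI 1640 + 10% fetal calf serum at 26 °C; 3-day culture diluted to 5 × 10^5/mL, drug dilutions made directly in suspension, 48 h at 26 °C. Alamar blue fluorescence 544 nm ex/590 nm em; IC50 and IC90 from percent growth vs concentration curves.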

[5] = test system: Vero; test: Cytotoxicity against Vero cells up to 4.76 ug/mL by neutral red assay; format: cell-based; conditions: chlorocebus sabaeus
[6] = test system: Cryptococcus neoformans; test: Antifungal activity against Cryptococcus neoformans at 20 ug/mL; format: functional, organism-based
[7] = test system: Plasmodium falciparum; test: Antimalarial activity against Plasmodium falciparum D6; format: functional, organism-based
How it was run: (§3)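 P. falciparum-infected erythrocytes at 2% parasitemia, 2% hematocrit in RPMI 1640 with 10% human serum and 60 µg/mL amikacin, exposed to serial dilutions 72 h at 37 °C under 90% N2/5% O2/5% CO2. Parasite LDH measured with Malstat reagent then NBT/PES, stopped with 5% acetic acid, A650; IC50 from dose–response. DMSO 0.25% vehicle.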

[8] = test system: Mycobacterium intracellulare; test: Antimicrobial activity against Mycobacterium intracellular; format: functional, organism-based; how it was run: as §2
[9] = test system: Candida albicans; test: Antifungal activity against Candida albicans; format: functional, organism-based; how it was run: as §2
[10] = test system: Plasmodium falciparum; test: Antimalarial activity against Plasmodium falciparum W2; format: functional, organism-based; how it was run: as §3
[11] = test system: Vero; test: Cytotoxicity against Vero cells by neutral red assay; format: cell-based; conditions: chlorocebus sabaeus
How it was run: (§4)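 Cells seeded 25,000/well, grown 24 h, then exposed to samples 48 h; viable cells quantified by neutral red uptake. IC50 taken from logarithmic plots of growth inhibition versus concentration; DMSO vehicle control.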

[12] = test system: LLC-PK1; test: Cytotoxicity against LLC-PK1 cells by neutral red assay; format: cell-based; conditions: Sus scrofa; how it was run: as §4
[13] = test system: Candida albicans; test: Antifungal activity against Candida albicans at 20 ug/mL; format: functional, organism-based
[14] = test system: Staphylococcus aureus; test: Antibacterial activity against methicillin-resistant Staphylococcus aureus at 20 ug/mL; format: functional, organism-based; how it was run: as §1
[15] = test system: LLC-PK1; test: Cytotoxicity against LLC-PK1 cells up to 23.8 ug/mL by neutral red assay; format: cell-based, Sus scrofa; conditions: pig
[16] = test system: Vero; test: Cytotoxicity against Vero cells up to 23.8 ug/mL by neutral red assay; format: cell-based; conditions: chlorocebus sabaeus
[17] = test system: Cryptococcus neoformans; test: Antifungal activity against Cryptococcus neoformans; format: functional, organism-based; how it was run: as §2
[18] = test system: Leishmania donovani; test: Antileishmanial activity against Leishmania donovani promastigotes after 48 hrs at 40 ug/mL by Alamar blue assay; format: functional, organism-based

Structure (SMILES) | Activity [2] | IC50 [4] [µg/mL] | IC90 [4] [µg/mL] | Activity [7] | Activity [8] | Activity [10] | Activity [14] | other results
CC(C)CC(=O)c1c(O)c(C=O)c(O)c(C=O)c1O [JENSENONE] | inactive | 19 (≈ 71.4 µM) | 35 (≈ 131 µM) | inactive | inactive | inactive |  | IC50 [1]: 20 µg/mL (≈ 75.1 µM); Activity [3]: Not Active; Activity [5]: Not Active; Activity [6]: inactive; IC50 [9]: 5.5 µg/mL (≈ 20.7 µM)
CC(=O)c1c(O)cc(O)c(C(C)=O)c1O | inactive | 27 (≈ 128 µM) | > 40 | inactive | inactive | inactive | inactive | IC50 [11]: 12 µg/mL (≈ 57.1 µM); IC50 [12]: 11 µg/mL (≈ 52.3 µM); Activity [13]: inactive; Activity [6]: inactive
C/C(=C\O)C(=O)c1c(O)cc(O)c(C=O)c1O | inactive | 29 (≈ 122 µM) | > 40 | inactive | inactive | inactive | inactive | Activity [15]: Not Active; IC50 [9]: 2 µg/mL (≈ 8.4 µM); Activity [16]: Not Active; IC50 [17]: 2.5 µg/mL (≈ 10.5 µM)
CC(C)CCOc1cc(O)c(CCC(C)C)c(O)c1C=O |  | 10 (≈ 34 µM) | 36 (≈ 122 µM) |  |  |  |  | IC50 [11]: 4.6 µg/mL (≈ 15.6 µM); IC50 [12]: 11.5 µg/mL (≈ 39.1 µM)
C=CCOc1cc(O)c(C(=O)CC(C)C)c(O)c1C(=O)CC(C)C |  | 14 (≈ 41.9 µM) | 36 (≈ 108 µM) |  |  |  |  | Activity [15]: Not Active; Activity [16]: Not Active
C=CCOc1cc(O)c(C(C)=O)c(O)c1C(C)=O |  |  |  |  |  |  |  | Activity [15]: Not Active; Activity [18]: inactive; Activity [16]: Not Active
C[C@@H]1[C@H](O)[C@@H](C)/C=C/C=C/C=C/C=C/C=C/C=C/C=C/[C@H](O[C@@H]2O[C@H](C)[C@@H](O)[C@H](N)[C@@H]2O)C[C@@H]2O[C@](O)(C[C@@H](O)C[C@@H](O)[C@H](O)CC[C@@H](O)C[C@@H](O)CC(=O)O[C@H]1C)C[C@H](O)[C@H]2C(=O)O [AMPHOTERICIN B] | inactive | 0.32 (≈ 0.346 µM) | 0.9 (≈ 0.974 µM) |  | inactive |  |  | IC50 [9]: 0.3 µg/mL (≈ 0.325 µM); IC50 [17]: 0.7 µg/mL (≈ 0.758 µM)
CC(C)=CCc1c(O)c(C=O)c(O)c(C(=O)/C(C)=C/O)c1O | inactive |  | > 40 | inactive | inactive | inactive | inactive | IC50 [11]: 19 µg/mL (≈ 62 µM); IC50 [12]: 14.5 µg/mL (≈ 47.3 µM); Activity [13]: inactive; Activity [6]: inactive
C=CCOc1cc(O)c(C(=O)CC(C)C)c(O)c1C=O |  | 5.3 (≈ 19 µM) | 31 (≈ 111 µM) |  |  |  |  | IC50 [11]: 17 µg/mL (≈ 61.1 µM); IC50 [12]: 9 µg/mL (≈ 32.3 µM)
COc1cccc2c1C(=O)c1c(O)c3c(c(O)c1C2=O)C[C@@](O)(C(=O)CO)C[C@@H]3O[C@H]1C[C@H](N)[C@H](O)[C@H](C)O1 | inactive |  |  |  | inactive |  |  | 
CC(C)CC(=O)c1c(O)cc(O)c(C=O)c1O | inactive | 27 (≈ 113 µM) | 40 (≈ 168 µM) | inactive | inactive | inactive | inactive | IC50 [11]: 14 µg/mL (≈ 58.8 µM); IC50 [12]: 9.5 µg/mL (≈ 39.9 µM); Activity [13]: inactive; Activity [6]: inactive
Cc1c(O)c(C=O)c(O)c(C=O)c1O | inactive |  |  | inactive | inactive | inactive | inactive | Activity [3]: Not Active; Activity [5]: Not Active; Activity [13]: inactive; Activity [6]: inactive; Activity [18]: inactive
CC(=O)c1c(O)cc(OCCC(C)C)c(C(C)=O)c1O |  | 40 (≈ 143 µM) | > 40 |  |  |  |  | Activity [15]: Not Active; Activity [16]: Not Active
CC(=O)c1c(O)c(C)c(O)c(C=O)c1O | inactive |  |  | inactive | inactive | inactive | inactive | Activity [3]: Not Active; Activity [5]: Not Active; Activity [6]: inactive; IC50 [9]: 15 µg/mL (≈ 71.4 µM); Activity [18]: inactive
CC(=O)c1c(O)cc(O)c(C=O)c1O | inactive |  |  | inactive | inactive | inactive | inactive | IC50 [11]: 17.5 µg/mL (≈ 89.2 µM); IC50 [12]: 10 µg/mL (≈ 51 µM); Activity [13]: inactive; Activity [6]: inactive; Activity [18]: inactive
N=C(N)c1ccc(OCCCCCOc2ccc(C(=N)N)cc2)cc1 [PENTAMIDINE] | inactive | 1.5 (≈ 4.41 µM) | 4.9 (≈ 14.4 µM) |  | inactive |  |  | 
CCC(=O)c1c(O)c(C)c(O)c(C=O)c1O | inactive |  |  | inactive | inactive | inactive | inactive | Activity [3]: Not Active; Activity [5]: Not Active; IC50 [9]: 5 µg/mL (≈ 22.3 µM); Activity [18]: inactive; IC50 [17]: 20 µg/mL (≈ 89.2 µM)
O=C(O)c1cn(C2CC2)c2cc(N3CCNCC3)c(F)cc2c1=O | inactive |  |  |  | inactive |  |  | 
CC(C)CCc1c(O)c(C=O)c(O)c(C=O)c1O | inactive |  |  | inactive | inactive | inactive | inactive | Activity [3]: Not Active; Activity [5]: Not Active; Activity [13]: inactive; Activity [6]: inactive; Activity [18]: inactive
C=CCOc1cc(O)c(C(C)=O)c(O)c1C=O |  |  |  |  |  |  |  | Activity [15]: Not Active; Activity [18]: inactive; Activity [16]: Not Active
CC(C)CCOc1cc(O)c(C(=O)CC(C)C)c(O)c1C=O |  | 4.2 (≈ 13.6 µM) | > 40 |  |  |  |  | Activity [15]: Not Active; Activity [16]: Not Active
CCN(CC)CCCC(C)Nc1ccnc2cc(Cl)ccc12 (configuration not stated) | inactive |  |  |  | inactive |  |  | 
CC(C)CCOc1cc(O)c(C(=O)CC(C)C)c(O)c1C(=O)CC(C)C |  | 24 (≈ 65.8 µM) | > 40 |  |  |  |  | Activity [15]: Not Active; Activity [16]: Not Active
C[C@@H]1CC[C@H]2[C@@H](C)C(=O)O[C@@H]3O[C@@]4(C)CC[C@@H]1[C@]32OO4 | inactive |  |  |  | inactive |  |  | 
CCC(=O)c1c(O)cc(O)c(C=O)c1O | inactive |  |  | inactive | inactive | inactive | inactive | IC50 [11]: 18 µg/mL (≈ 85.6 µM); IC50 [12]: 11 µg/mL (≈ 52.3 µM); Activity [13]: inactive; Activity [18]: inactive; IC50 [17]: 15 µg/mL (≈ 71.4 µM)
Cc1c(O)c(C=O)c(O)c(C(=O)CC(C)C)c1O [GRANDINOL] | inactive | 21 (≈ 83.2 µM) | 39 (≈ 155 µM) | inactive | inactive | inactive |  | IC50 [1]: 8 µg/mL (≈ 31.7 µM); IC50 [11]: 8 µg/mL (≈ 31.7 µM); IC50 [12]: 7 µg/mL (≈ 27.7 µM); IC50 [9]: 10 µg/mL (≈ 39.6 µM); IC50 [17]: 10 µg/mL (≈ 39.6 µM)
CC(=O)c1c(O)cc(OCCC(C)C)c(C=O)c1O |  | 7.8 (≈ 29.3 µM) | > 40 |  |  |  |  | Activity [15]: Not Active; Activity [16]: Not Active
